Measurements as given in ChEMBL document CHEMBL2203216, “Fluoride enhances the activity of fungicides that destabilize cell membranes” (2012).
The source made the active and inactive calls. The rule behind the calls is not given here. Numbered stars: 1 amine (or outer) side, 2 acyl side, 3 side chain; on linkers, the order of the positions; unused ones are H or OH. Bridge positions count the residues as written; N and C are the ends. Square brackets hold non-standard residues; d marks the D form. Peptide text beside a SMILES is read from it. * marks the point of attachment. Orn(4R-OH,5R-OH) = O=C([C@H](C[C@@H](O)[C@@H](O)N[*:3])N[*:1])[*:2]; hTyr(3S-OH,4S-OH) = N[C@H](C(=O)O)[C@H](O)[C@@H](O)c1ccc(O)cc1; Pro(3S-OH,4S-Me) = C[C@H]1CN[C@H](C(=O)O)[C@H]1O; Palmitoyl = CCCCCCCCCCCCCCCC(=O)*; Hyp = O=C(O)[C@@H]1C[C@@H](O)CN1

How the values were obtained:
Saccharomyces cerevisiae [1] = test: Antifungal activity against Saccharomyces cerevisiae MYH 500 assessed as growth inhibition in presence of 30 mM sodium fluoride after 9 hrs; type: functional, organism-based
Outline: (§1)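 S. cerevisiae growth in liquid medium with amphotericin B over a concentration series, plus a fixed 30 mM or 80 mM of NaF, KCl or NaCl. Cultures were shaken at 30°C for 9 h.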

Saccharomyces cerevisiae [2] = test: Antifungal activity against Saccharomyces cerevisiae MYH 500 assessed as growth inhibition in presence of 80 mM sodium fluoride after 9 hrs; type: functional, organism-based; outline: as §1
Saccharomyces cerevisiae [3] = test: Antifungal activity against Saccharomyces cerevisiae MYH 500 assessed as growth inhibition in presence of 30 mM sodium fluoride after 48 hrs relative to untreated control; type: functional
Saccharomyces cerevisiae [4] = test: Potentiation of fluoride-induced antimicrobial effect against Saccharomyces cerevisiae MYH 500 assessed as increase in growth inhibition at 10 nM in presence of 30 to 100 mM sodium fluoride after 48 hrs; type: functional, organism-based
Outline: (§2)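 S. cerevisiae growth curves in liquid medium over 48 h. Amphotericin B was tested alone or at a fixed 10 nM or 20 nM with a range of sodium fluoride concentrations. Growth was followed as culture density.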

Saccharomyces cerevisiae [5] = test: Potentiation of fluoride-induced antimicrobial effect against Saccharomyces cerevisiae MYH 500 assessed as increase in growth inhibition at 10 nM in presence of 60 mM sodium fluoride after 48 hrs; type: functional, organism-based; outline: as §2
Saccharomyces cerevisiae [6] = test: Antifungal activity against Saccharomyces cerevisiae MYH 500 assessed as growth inhibition in presence of 30 mM NaCl after 9 hrs; type: functional, organism-based; outline: as §1
Neurospora crassa [7] = test: Antifungal activity against Neurospora crassa FGSC 2225 assessed as growth inhibition in presence of 30 mM sodium fluoride after 24 hrs relative to untreated control; type: functional
Outline: (§3)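 Filamentous fungus grown in liquid medium tubes with fluoride plus a drug series. Growth was scored visually after 24 h. The endpoint was the lowest concentration tube showing little or no visible growth.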

Saccharomyces cerevisiae [8] = test: Antifungal activity against Saccharomyces cerevisiae MYH 500 assessed as growth inhibition in presence of 80 mM sodium fluoride after 48 hrs relative to untreated control; type: functional
Saccharomyces cerevisiae [9] = test: Antifungal activity against Saccharomyces cerevisiae MYH 500 assessed as growth inhibition in presence of 80 mM NaCl after 9 hrs; type: functional, organism-based; outline: as §1
Saccharomyces cerevisiae [10] = test: Antifungal activity against Saccharomyces cerevisiae MYH 500 assessed as growth inhibition in presence of 80 mM Kcl after 9 hrs; type: functional, organism-based; outline: as §1
Neurospora crassa [11] = test: Antifungal activity against Neurospora crassa FGSC 2225 assessed as growth inhibition at 300 nM after 24 hrs; type: functional, organism-based
Outline: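 N. crassa, a filamentous fungus, was grown in liquid medium with amphotericin B for 24 h. Growth was scored visually in tubes, and the lowest concentration showing little or no visible growth was noted.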

Saccharomyces cerevisiae [12] = test: Antifungal activity against Saccharomyces cerevisiae MYH 500 assessed as growth inhibition in presence of 30 mM Kcl after 9 hrs; type: functional, organism-based; outline: as §1
Aspergillus nidulans [13] = test: Antifungal activity against Aspergillus nidulans ATCC 38163 assessed as growth inhibition in presence of 10 mM sodium fluoride after 24 hrs; type: functional, organism-based
Saccharomyces cerevisiae [14] = test: Potentiation of fluoride-induced antimicrobial effect against Saccharomyces cerevisiae MYH 500 assessed as increase in growth inhibition at 20 nM in presence of 30 to 100 mM sodium fluoride after 48 hrs; type: functional, organism-based; outline: as §2
Aspergillus nidulans [15] = test: Antifungal activity against Aspergillus nidulans ATCC 38163 assessed as growth inhibition in presence of 30 mM sodium fluoride after 24 hrs; type: functional, organism-based
Saccharomyces cerevisiae [16] = test: Antifungal activity against Saccharomyces cerevisiae MYH 500 assessed as growth inhibition at 300 nM after 48 hrs; type: functional, organism-based; outline: as §2
Neurospora crassa [17] = test: Antifungal activity against Neurospora crassa FGSC 2225 assessed as growth inhibition in presence of 10 mM sodium fluoride after 24 hrs relative to untreated control; type: functional; outline: as §3
Saccharomyces cerevisiae [18] = test: Antifungal activity against Saccharomyces cerevisiae MYH 500 at 10 nM after 48 hrs; type: functional, organism-based; outline: as §2
Saccharomyces cerevisiae [19] = test: Antifungal activity against Saccharomyces cerevisiae MYH 500 at 30 to 70 nM after 48 hrs; type: functional, organism-based; outline: as §2
Saccharomyces cerevisiae [20] = test: Antifungal activity against Saccharomyces cerevisiae MYH 500 assessed as growth inhibition at 3 mM in presence of 30 mM sodium fluoride after 24 hrs relative to untreated control; type: functional, organism-based
Saccharomyces cerevisiae [21] = test: Antifungal activity against Saccharomyces cerevisiae MYH 500 assessed as growth inhibition at 3 mM after 48 hrs; type: functional, organism-based
Saccharomyces cerevisiae [22] = test: Antifungal activity against Saccharomyces cerevisiae MYH 500 assessed as growth inhibition at 3 mM in presence of 30 mM sodium fluoride after 48 hrs relative to untreated control; type: functional

Cc1cccc(N(C)C(=S)Oc2ccc3ccccc3c2)c1
growth inhibition (GI) (Saccharomyces cerevisiae [1]): inactive
growth inhibition (GI) (Saccharomyces cerevisiae [2]): inactive

NYSTATIN
growth inhibition (GI) (Saccharomyces cerevisiae [1]): Active
growth inhibition (GI) (Saccharomyces cerevisiae [2]): Active

CCC(C)n1ncn(-c2ccc(N3CCN(c4ccc(OCC5COC(Cn6cncn6)(c6ccc(Cl)cc6Cl)O5)cc4)CC3)cc2)c1=O (centres undefined)
growth inhibition (GI) (Saccharomyces cerevisiae [1]): inactive
growth inhibition (GI) (Saccharomyces cerevisiae [2]): inactive

CN(C/C=C/C#CC(C)(C)C)Cc1cccc2ccccc12
growth inhibition (GI) (Saccharomyces cerevisiae [1]): inactive
growth inhibition (GI) (Saccharomyces cerevisiae [2]): inactive

C[C@@H]1[C@H](O)[C@@H](C)/C=C/C=C/C=C/C=C/C=C/C=C/C=C/[C@H](O[C@@H]2O[C@H](C)[C@@H](O)[C@H](N)[C@@H]2O)C[C@@H]2O[C@](O)(C[C@@H](O)C[C@@H](O)[C@H](O)CC[C@@H](O)C[C@@H](O)CC(=O)O[C@H]1C)C[C@H](O)[C@H]2C(=O)O [AMPHOTERICIN B]
fold change (FC) (Saccharomyces cerevisiae [3]): 10
growth inhibition (GI) (Saccharomyces cerevisiae [4]): Active
growth inhibition (GI) (Saccharomyces cerevisiae [5]): Active
growth inhibition (GI) (Saccharomyces cerevisiae [6]): Active
fold change (FC) (Neurospora crassa [7]): 10
fold change (FC) (Saccharomyces cerevisiae [8]): 30
growth inhibition (GI) (Saccharomyces cerevisiae [9]): Active
growth inhibition (GI) (Saccharomyces cerevisiae [10]): Active
growth inhibition (GI) (Neurospora crassa [11]): inactive
growth inhibition (GI) (Saccharomyces cerevisiae [12]): Active
growth inhibition (GI) (Aspergillus nidulans [13]): Active
growth inhibition (GI) (Saccharomyces cerevisiae [14]): Active
growth inhibition (GI) (Aspergillus nidulans [15]): Active
growth inhibition (GI) (Saccharomyces cerevisiae [16]): Active
fold change (FC) (Neurospora crassa [17]): 4
Activity (Saccharomyces cerevisiae [18]): inactive
Activity (Saccharomyces cerevisiae [19]): inactive

N=C(N)NCCC[C@@H]1NC(=O)[C@H](CCCNC(=N)N)NC(=O)[C@H](CCCNC(=N)N)NC(=O)[C@H](CCCNC(=N)N)NC(=O)[C@H](CCCNC(=N)N)NC(=O)[C@H](CCCNC(=N)N)NC(=O)[C@H](CCCNC(=N)N)NC1=O [NOVEXATIN]
growth inhibition (GI) (Saccharomyces cerevisiae [20]): Active
growth inhibition (GI) (Saccharomyces cerevisiae [21]): Active
fold change (FC) (Saccharomyces cerevisiae [22]): >3

CCCCCCCCCCCCCCCC(=O)N[C@H]1C[C@@H](O)[C@@H](O)NC(=O)[C@@H]2[C@@H](O)[C@@H](C)CN2C(=O)[C@H]([C@@H](C)O)NC(=O)[C@H]([C@H](O)[C@@H](O)c2ccc(O)cc2)NC(=O)[C@@H]2C[C@@H](O)CN2C(=O)[C@H]([C@@H](C)O)NC1=O (Palmitoyl-[Orn(4R-OH,5R-OH)]T[Hyp][hTyr(3S-OH,4S-OH)]T[Pro(3S-OH,4S-Me)]; lactam 1-C)
growth inhibition (GI) (Saccharomyces cerevisiae [1]): inactive
